Assay results as given in ChEMBL document CHEMBL3603803, “Design and synthesis of dithiocarbamate linked β-carboline derivatives: DNA topoisomerase II inhibition with DNA binding and apoptosis inducing ability” (Bioorg Med Chem, 2015).
Calls of active or inactive are those of the source. The calls are words filed in the database; no cut-off is given here.

How the values were obtained:
DU-145 [1] = test: Induction of apoptosis in human DU145 cells assessed as viable cells at 0.5 uM after 48 hrs by annexin V-FITC/propidium iodide staining-based flow cytometric analysis (reference value: 97.95%); type: functional; details: DU-145, 48 h, read-out: Activity
Calf thymus DNA [2] = test: Induction of DNA intercalation of calf thymus DNA at 10 uM by spectrofluorimetric analysis; type: nucleic-acid assay; details: Bos taurus
Method in brief: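 Fluorescence titration: CT-DNA added to compound solution and quenching of compound emission peak monitored (617 or 567 nm, depending on compound).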

Calf thymus DNA [3] = test: Binding affinity to calf thymus DNA surface at 1 uM by UV-vis spectrophotometric analysis; type: nucleic-acid assay; details: Bos taurus
DU-145 [4] = test: Cell cycle arrest in human DU145 cells assessed as accumulation at G0/G1 phase at 1 uM after 48 hrs by propidium iodide staining-based flow cytometric analysis (reference value: 85.94%); type: functional
DU-145 [5] = test: Induction of apoptosis in human DU145 cells assessed as late apoptotic cells at 1 uM after 48 hrs by annexin V-FITC/propidium iodide staining-based flow cytometric analysis (reference value: 1.52%); type: functional
DU-145 [6] = test: Induction of apoptosis in human DU145 cells assessed as wrinkled cells at 0.5 uM after 48 hrs by Hoechst 33258 staining-based confocal microscopic analysis; type: functional, cell-based
Method in brief: (§1)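 Hoechst H33258 staining of treated DU-145 cells at 0.5 µM; apoptotic cells (apoptotic bodies, condensation, nuclear fragmentation) counted by manual field quantification under the microscope, compared with control.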

DU-145 [7] = test: Cytotoxicity against human DU145 cells after 48 hrs by MTT assay; type: functional, cell-based; details: DU-145, 48 h
Method in brief: (§2)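 Human cancer cell lines (A549 lung, MCF-7 breast, DU-145 prostate, HeLa cervical) exposed to compounds for 48 h; 50% inhibitory concentration derived, average of three individual experiments; doxorubicin reference agent.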

HeLa = test: Cytotoxicity against human HeLa cells after 48 hrs by MTT assay; type: functional, cell-based; method in brief: as §2
DU-145 [8] = test: Cell cycle arrest in human DU145 cells assessed as accumulation at G0/G1 phase at 0.5 uM after 48 hrs by propidium iodide staining-based flow cytometric analysis (reference value: 85.94%); type: functional
DU-145 [9] = test: Induction of apoptosis in human DU145 cells assessed as necrotic cells at 0.5 uM after 48 hrs by annexin V-FITC/propidium iodide staining-based flow cytometric analysis (reference value: 0.1%); type: functional
DU-145 [10] = test: Induction of apoptosis in human DU145 cells assessed as DNA fragmented cells at 0.5 uM after 48 hrs by Hoechst 33258 staining-based confocal microscopic analysis; type: functional, cell-based; method in brief: as §1
Calf thymus DNA [11] = test: Stabilization of calf thymus DNA at 1:2 DNA to compound molar ratio by CD spectroscopic analysis; type: nucleic-acid assay; details: Bos taurus
Method in brief: (§3)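 CD spectra of CT-DNA with compound added at 10 µM to equal CT-DNA concentration (1:1), then raised to 1:2 DNA:ligand; positive band at 275 nm monitored.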

DU-145 [12] = test: Induction of apoptosis in human DU145 cells assessed as early apoptotic cells at 1 uM after 48 hrs by annexin V-FITC/propidium iodide staining-based flow cytometric analysis (reference value: 0.43%); type: functional
DU-145 [13] = test: Cell cycle arrest in human DU145 cells assessed as accumulation at G2/M phase at 1 uM after 48 hrs by propidium iodide staining-based flow cytometric analysis (reference value: 1.97%); type: functional
DU-145 [14] = test: Cell cycle arrest in human DU145 cells assessed as accumulation at S phase at 1 uM after 48 hrs by propidium iodide staining-based flow cytometric analysis (reference value: 4.02%); type: functional
DU-145 [15] = test: Induction of apoptosis in human DU145 cells assessed as late apoptotic cells at 0.5 uM after 48 hrs by annexin V-FITC/propidium iodide staining-based flow cytometric analysis (reference value: 1.52%); type: functional
A549 = test: Cytotoxicity against human A549 cells after 48 hrs by MTT assay; type: functional, cell-based; details: A549, 48 h; method in brief: as §2
Calf thymus DNA [16] = test: Stabilization of calf thymus DNA at 1:1 DNA to compound molar ratio by CD spectroscopic analysis; type: nucleic-acid assay; details: Bos taurus; method in brief: as §3
DU-145 [17] = test: Cell cycle arrest in human DU145 cells assessed as accumulation at S phase at 0.5 uM after 48 hrs by propidium iodide staining-based flow cytometric analysis (reference value: 4.02%); type: functional
DU-145 [18] = test: Cell cycle arrest in human DU145 cells assessed as accumulation at subG1 phase at 0.5 uM after 48 hrs by propidium iodide staining-based flow cytometric analysis (reference value: 6.52%); type: functional
MCF7 = test: Cytotoxicity against human MCF7 cells after 48 hrs by MTT assay; type: functional, cell-based; details: MCF7, 48 h; method in brief: as §2
DU-145 [19] = test: Induction of apoptosis in human DU145 cells assessed as early apoptotic cells at 0.5 uM after 48 hrs by annexin V-FITC/propidium iodide staining-based flow cytometric analysis (reference value: 0.43%); type: functional
DU-145 [20] = test: Cell cycle arrest in human DU145 cells assessed as accumulation at subG1 phase at 1 uM after 48 hrs by propidium iodide staining-based flow cytometric analysis (reference value: 6.52%); type: functional
DU-145 [21] = test: Induction of apoptosis in human DU145 cells assessed as necrotic cells at 1 uM after 48 hrs by annexin V-FITC/propidium iodide staining-based flow cytometric analysis (reference value: 0.1%); type: functional
[22] = target: DNA topoisomerase II (Homo sapiens) (UniProt P11388+Q02880); test: Inhibition of DNA-topoisomerase 2 catalytic activity (unknown origin) using catenated kDNA as substrate assessed as formation of nicked circular and relaxed DNA at 1 to 100 uM after 30 mins by agarose gel electrophoresis; type: protein assay
Method in brief: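 Catenated DNA incubated with topo II and compound at 1, 10 and 100 µM; gel products scored for linear DNA (poison type) versus nicked circular/relaxed DNA retained in wells (catalytic inhibitor type); etoposide at 1, 10, 100 µM as control.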

Calf thymus DNA [23] = test: Induction of DNA intercalation of calf thymus DNA at 1 uM by UV-vis spectrophotometric analysis; type: nucleic-acid assay; details: Bos taurus
DU-145 [24] = test: Cell cycle arrest in human DU145 cells assessed as accumulation at G2/M phase at 0.5 uM after 48 hrs by propidium iodide staining-based flow cytometric analysis (reference value: 1.97%); type: functional
DU-145 [25] = test: Induction of apoptosis in human DU145 cells assessed as viable cells at 1 uM after 48 hrs by annexin V-FITC/propidium iodide staining-based flow cytometric analysis (reference value: 97.95%); type: functional; details: DU-145, 48 h, read-out: Activity

CSC(=S)NCc1cc2c([nH]c3ccccc32)c(-c2ccc(F)cc2)n1
viability at 0.5 µM (DU-145 [1]): 94.6%
Activity (Calf thymus DNA [2]): Active
Activity (Calf thymus DNA [3]): Active
Activity (DU-145 [4]): 75.52%
Activity (DU-145 [5]): 14.68%
Activity (DU-145 [6]): Active
IC50 (DU-145 [7]): 1.34 µM
IC50 (HeLa): 3.46 µM
Activity (DU-145 [8]): 84.83%
Activity (DU-145 [9]): 0.14%
Activity (DU-145 [10]): Active
Activity (Calf thymus DNA [11]): Active
Activity (DU-145 [12]): 4.4%
Activity (DU-145 [13]): 2.33%
Activity (DU-145 [14]): 3.34%
Activity (DU-145 [15]): 4.17%
IC50 (A549): 4.36 µM
Activity (Calf thymus DNA [16]): Active
Activity (DU-145 [17]): 3.36%
Activity (DU-145 [18]): 7.34%
IC50 (MCF7): 2.45 µM
Activity (DU-145 [19]): 1.07%
Activity (DU-145 [20]): 15.61%
Activity (DU-145 [21]): 0.96%
inhibition [22]: Active
Activity (Calf thymus DNA [23]): Active
Activity (DU-145 [24]): 1.98%
viability at 1 µM (DU-145 [25]): 80%
